In paper PMC5743469 (Theranostics, 2018):
“Also recorded” adds a separate entry of the source. Ends that are not written are not given here.

Tests used:
[1] = test system: HSV-1 (F strain); test: Post-entry inhibition assay; format: cell-based; conditions: time of addition experiment, peptide added to cells at 5 μg/mL after HSV-1 infection
[2] = test system: Vero cells; test: MTT cytotoxicity assay; format: cell-based, African green monkey; conditions: 48 h incubation, 0 to 200 μg/mL
How it was run: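 Vero cells were grown in MEM with 10% FBS at 37 ℃ and 5% CO2, seeded and cultured for 24 h. Medium was then replaced with fresh medium holding peptide at 0–200 μg/mL for 48 h at 37 ℃. MTT stock (5 mg/mL in PBS) was added for 4 h. Formazan was dissolved in DMSO for 10 min at room temperature and absorbance read at 570 nm.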

[3] = test system: Vero cells; test: Cellular uptake and localization of FITC-labeled peptides; format: cell-based, African green monkey; conditions: N-terminus FITC-labeled peptide, 10 μg/mL, 24 h at 37 ℃; confocal microscopy and flow cytometry (average FITC intensity)

## LWHHIWHFVHHLI-NH2 [Eval418-FH5]
[1]
  inhibitory rate of plaque formation when added after HSV-1 infection: 29.72%
[2]
  CC50 (50% cytotoxicity concentration): 106.68 µg/mL
[3]
  cellular uptake in Vero cells: significant cellular uptake; also recorded: considerable cellular uptake
